Screening data (PubChem BioAssay)
Compounds with a hit are over-represented: about 1.5% of the library has one in this group of screens.
MLL AF4-AF9 inh – inhibitors of human MLL-AF4/AF9 interaction; P42568; AlphaScreen, biotin-AF4 peptide binding to FLAG-AF9; inhibition, % at 10 µM; 0.47% of 350,000 active;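 active means every replicate reaching a set inhibition limit, whatever the replicate mean, cut at about 25% in these data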;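 further: 0% = plate neutral control median and 100% = total signal loss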
Target sequence (P42568 whole entry, looked up): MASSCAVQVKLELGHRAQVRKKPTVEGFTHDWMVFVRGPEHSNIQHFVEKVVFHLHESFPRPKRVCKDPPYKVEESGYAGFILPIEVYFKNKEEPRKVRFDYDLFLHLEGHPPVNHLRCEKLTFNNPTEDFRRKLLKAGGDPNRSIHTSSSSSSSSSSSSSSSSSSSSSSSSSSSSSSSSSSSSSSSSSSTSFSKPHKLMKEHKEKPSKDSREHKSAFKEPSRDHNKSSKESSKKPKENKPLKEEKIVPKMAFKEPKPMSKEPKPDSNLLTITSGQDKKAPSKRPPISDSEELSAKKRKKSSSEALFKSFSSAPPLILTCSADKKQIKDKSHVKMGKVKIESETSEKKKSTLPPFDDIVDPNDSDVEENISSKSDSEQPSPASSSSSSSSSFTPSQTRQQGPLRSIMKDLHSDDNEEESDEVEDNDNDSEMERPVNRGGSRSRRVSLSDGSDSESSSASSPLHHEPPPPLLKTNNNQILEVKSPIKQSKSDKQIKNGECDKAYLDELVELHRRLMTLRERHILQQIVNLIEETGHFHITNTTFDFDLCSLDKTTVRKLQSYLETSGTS
ERAP1 HTS inh – ERAP1 (human) enzyme inhibition. Q9NZ08. AID 652197. recombinant ERAP1, Leu-AMC fluorescence, 60 min. 0.15% of 340,000 active. inhibition, % at 10.7 µM;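 active means mean replicate inhibition of at least 30%, or all replicates individually reaching that 30% level; inactive means mean below 30% and not every replicate reaching it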;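 further: 0% = neutral control wells and 100% = L-leucinethiol positive control wells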
RAD52 inh – RAD52 (human) annealing inhibition; recombinant RAD52 DNA annealing, FRET fluorescence; 0.46% of 360,000 active; inhibition, % at 18.7 µM; P43351; AID 651710;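 active means every replicate showing at least 50% inhibition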
S100A4 inh HTS – blocks human S100A4 binding to myosin IIA peptide | S100A4/TAMRA-MyoIIA peptide fluorescence polarization | 0.14% of 360,000 active | inhibition, % at 10.7 µM | P26447 | AID 652163;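 active means mean inhibition of at least 70% across replicates, with every replicate also reaching that level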
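Material: S100A4 monomer protein / Buffer or medium: 50 mM HEPES pH 7.2, 10 mM CaCl2, 100 mM KCl / Times: 5 min incubation before reading / Benchmarks: neutral control DMSO, positive control TFP / Reagent: labelled myosin peptide probe, 5 nM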
INS-1E GSIS act – GLuc luminescence reporter in INS-1E cells, primary screen for activators of glucose-dependent secretion of insulin | INS-1E GLuc reporter insulin secretion, 2-3 h | AID 743287 | activation, % at 16.6 µM | 0.61% of 370,000 active;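 active means lowest replicate activation of at least 40%, so every replicate reaches that level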;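 further: 0% = median of neutral control wells and 100% = median of IBMX positive control wells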
* hit, by the source's call.

`COc1ccc(-c2cn(CC[C@H]3CC[C@@H](NC(=O)Cc4ccccn4)[C@H](CO)O3)nn2)cc1` gave MLL AF4-AF9 inh 3, ERAP1 HTS inh 0, RAD52 inh -24, S100A4 inh HTS -3 and INS-1E GSIS act -5.
For COc1ccc(C#Cc2ccc3c(c2)[C@H]2[C@H](CCN2Cc2ccncc2)[C@@H](CO)N3)cc1 the results were MLL AF4-AF9 inh 11, ERAP1 HTS inh 0, RAD52 inh 63*, S100A4 inh HTS 0 and INS-1E GSIS act 11.
Screening CCc1ccc(/C=C2\SC(=S)N(CCCC(=O)NCCCN3CCOCC3)C2=O)cc1 returned MLL AF4-AF9 inh 4, ERAP1 HTS inh 4, RAD52 inh 8, S100A4 inh HTS 1 and INS-1E GSIS act 41*.
Screening COc1cc(-c2nc(-c3cccnc3)no2)cc(OC)c1OC returned INS-1E GSIS act 15.
COc1ccc(CSc2n[nH]c(C)n2)cc1[N+](=O)[O-] was read as INS-1E GSIS act -4.
Screening O=C(C[C@@H]1CC[C@H](NC(=O)Nc2ccc3c(c2)OCO3)[C@@H](CO)O1)NCCCN1CCOCC1 returned MLL AF4-AF9 inh -1, ERAP1 HTS inh 1, RAD52 inh -6, S100A4 inh HTS -15 and INS-1E GSIS act 5.
For COc1ccc(OC)c(C(=O)c2ccc([N+](=O)[O-])cc2)c1 the results were MLL AF4-AF9 inh 13, ERAP1 HTS inh 11, RAD52 inh -2, S100A4 inh HTS 4 and INS-1E GSIS act 58*.
Screening O=c1cc(-c2cccc(Br)c2)nc(-c2ccccc2F)o1 returned INS-1E GSIS act 46*.
Screening CCOc1ccc(C(=O)O/N=C(\N)c2ccccn2)cc1OCC returned MLL AF4-AF9 inh -2, ERAP1 HTS inh -3, RAD52 inh -2, S100A4 inh HTS -1 and INS-1E GSIS act 87*.
`CCOc1ncccc1C(=O)Nc1ccccc1F` gave MLL AF4-AF9 inh -7, ERAP1 HTS inh 0, RAD52 inh -9, S100A4 inh HTS 3 and INS-1E GSIS act 77*.
`Cc1nc2ccc(NC(=O)c3ccc4ccccc4n3)cc2s1` gave MLL AF4-AF9 inh -1, ERAP1 HTS inh -3, RAD52 inh -38, S100A4 inh HTS -2 and INS-1E GSIS act 6.
For CC(=O)N(C)C[C@H]1Oc2ccccc2C(=O)N(C)C[C@H]1C the results were INS-1E GSIS act -8.
Cc1ccccc1S(=O)(=O)N1C[C@@H]2N[C@H](C1)C2c1ccc(/C=C/c2ccccc2)cc1 (stereo not given in full) was read as INS-1E GSIS act 6.
Screening COc1ccc(C(O)c2nccc3cc(OC)c(OC)cc23)cc1OC (stereo not given) returned MLL AF4-AF9 inh 1, ERAP1 HTS inh -1, RAD52 inh -9, S100A4 inh HTS 5 and INS-1E GSIS act 83*.
CCOC(=O)C1CCCN(C(=O)C2COc3ccccc3O2)C1 (stereo not given) was read as MLL AF4-AF9 inh -16, ERAP1 HTS inh -2, RAD52 inh 2, S100A4 inh HTS -2 and INS-1E GSIS act 42*.
Screening O=C1CNC[C@H]2[C@@H](c3ccc(C#CC4CCCC4)cc3)[C@@H](CO)N12 returned MLL AF4-AF9 inh 0, ERAP1 HTS inh 0, RAD52 inh -61, S100A4 inh HTS 88* and INS-1E GSIS act 7.
For CO[C@@H]1CN(C)C(=O)c2ccc(NS(C)(=O)=O)cc2OC[C@@H](C)N(C(=O)NC(C)C)C[C@H]1C the results were MLL AF4-AF9 inh -2, ERAP1 HTS inh 1, RAD52 inh 2, S100A4 inh HTS 4 and INS-1E GSIS act 2.
`CCCCCCN1C[C@@H](n2cc(C3CC3)nn2)[C@H](O)C[C@@H]1c1ccc(C)cc1` gave MLL AF4-AF9 inh 1, ERAP1 HTS inh -4, RAD52 inh 2, S100A4 inh HTS -10 and INS-1E GSIS act -19.
For CCNC(=O)C[C@@H]1CC[C@@H]2[C@@H](COc3ccc(NC(=O)C4CCOCC4)cc3C(=O)N2C)O1 the results were MLL AF4-AF9 inh -1, ERAP1 HTS inh 3, RAD52 inh 0, S100A4 inh HTS -9 and INS-1E GSIS act -7.
For COC(=O)C1=C(C)N(Cc2cccc(C(F)(F)F)c2)C(=NCc2ccc3c(c2)OCO3)NC1c1cccc(F)c1 (stereo not given) the results were ERAP1 HTS inh -2, RAD52 inh -9, S100A4 inh HTS 0 and INS-1E GSIS act 40*.
`CO[C@@H]1CN(C)C(=O)c2cc(NC(=O)Nc3cc(Cl)cc(Cl)c3)ccc2OC[C@@H](C)NC[C@@H]1C` gave INS-1E GSIS act -12.
Screening COC(=O)c1ccc(Cn2c(O)c(N=NC(N)=S)c3ccccc32)o1 returned MLL AF4-AF9 inh 4, ERAP1 HTS inh 0, RAD52 inh -5, S100A4 inh HTS -3 and INS-1E GSIS act 64*.
For C[C@@H]1CC2=C(C(=O)OC(C)(C)O2)[C@H](c2ccc(F)cc2)O1 the results were MLL AF4-AF9 inh -7, ERAP1 HTS inh -2, RAD52 inh 5, S100A4 inh HTS -1 and INS-1E GSIS act 56*.
Screening COc1ccc(CC2(C)OC(c3ccc([N+](=O)[O-])cc3)=NN2C(C)=O)cc1 (stereo not given) returned MLL AF4-AF9 inh 27*, ERAP1 HTS inh 2, RAD52 inh -11, S100A4 inh HTS -4 and INS-1E GSIS act -42.
Screening COc1ccc2c3c([nH]c2c1)[C@@H](CO)N(C(=O)c1cccc(F)c1)CC31CN(C(=O)CC2CC2)C1 returned MLL AF4-AF9 inh -2, ERAP1 HTS inh -2, RAD52 inh 2, S100A4 inh HTS -2 and INS-1E GSIS act 9.
For COc1ccc(C[C@H]2CCn3nncc3COC[C@@H](CC(C)C)NC2=O)cc1 the results were INS-1E GSIS act 13.
Screening CCOc1cc(-c2noc(CCC(=O)NCCc3ccccc3)n2)ccc1OC returned MLL AF4-AF9 inh -1, ERAP1 HTS inh 6, RAD52 inh 5, S100A4 inh HTS 1 and INS-1E GSIS act 1.
`COc1ccc(-c2sc3ccccc3c2C#CC2(O)CCCCC2)cc1` gave MLL AF4-AF9 inh -14, ERAP1 HTS inh -1, RAD52 inh 4, S100A4 inh HTS -1 and INS-1E GSIS act -1.
For COC(=O)c1sc(NC(=O)COc2cccnc2[N+](=O)[O-])c(C(=O)OC)c1C the results were MLL AF4-AF9 inh -3, ERAP1 HTS inh 0, RAD52 inh -13, S100A4 inh HTS 1 and INS-1E GSIS act 40*.
Screening Cc1cccc(-c2ccc([C@H]3[C@@H](CO)N4C(=O)CN(C(=O)c5cnccn5)C[C@@H]34)cc2)c1 returned INS-1E GSIS act -9.
`COc1ccc(CCNC(=O)CN2C(=O)NC(Cc3c[nH]c4ccccc34)C2=O)cc1` (stereo not given) gave MLL AF4-AF9 inh -2, ERAP1 HTS inh 3, RAD52 inh 1, S100A4 inh HTS -1 and INS-1E GSIS act 0.
CCC(=O)N1CC2(C1)CN(C(=O)CN1CCOCC1)[C@@H](CO)c1[nH]c3cc(OC)ccc3c12 was read as INS-1E GSIS act -4.
Cc1ccc(-c2ccc(C3[C@@H]4CN(S(=O)(=O)c5ccc(C)cc5)C[C@H]3N4)cc2)cc1 (stereo not given in full) was read as MLL AF4-AF9 inh -2, ERAP1 HTS inh -1, RAD52 inh 74*, S100A4 inh HTS -2 and INS-1E GSIS act 71.
For COc1ccc(N/N=C(/C(N)=O)C2=NC(C)(C)Cc3ccccc32)cc1 the results were MLL AF4-AF9 inh 37*, ERAP1 HTS inh -4, RAD52 inh 11, S100A4 inh HTS 5 and INS-1E GSIS act -7.
